Values belong to the molecule of their own block, whether it stands above or below them.
Key:
factor XIIa = factor XIIa (Homo sapiens, UniProt P00748); experiment: Cleavage by purified factor XIIa; format: in vitro ADME; conditions: 5 μM Cy5-labeled peptide, 50 nM enzyme, 2 h, Tricine gel, UVP software
How it was run: (§1)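 Commercial active purified enzymes were each used at 50 nM with 5 μM Cy5-labeled test peptide in the manufacturer's recommended buffer. The figure legend gives 2 h; the methods text gives 4 h. Samples were boiled 1 min in Tricine sample buffer, run on 10–20% Tricine gels and imaged (ex 628 ± 20 nm, em >700 nm). Percent cleaved versus uncleaved was quantitated from gel fluorescence.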

matriptase [1] = biological target: matriptase (Homo sapiens, UniProt Q9Y5Y6); experiment: Cleavage by purified matriptase; format: in vitro ADME; conditions: purified enzyme; data not shown
Chain of matriptase (Homo sapiens, UniProt Q9Y5Y6) (Q9Y5Y6 615-855 limits assumed, species assumed): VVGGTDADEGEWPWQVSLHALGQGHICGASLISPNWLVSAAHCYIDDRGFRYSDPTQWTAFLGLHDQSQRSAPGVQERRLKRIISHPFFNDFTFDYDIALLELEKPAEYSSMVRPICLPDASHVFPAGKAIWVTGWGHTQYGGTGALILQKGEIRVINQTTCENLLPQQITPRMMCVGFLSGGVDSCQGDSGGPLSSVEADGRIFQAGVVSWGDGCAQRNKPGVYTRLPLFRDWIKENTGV

MMP-2 = MMP-2 (Homo sapiens, UniProt P08253); experiment: Cleavage by purified MMP-2; format: in vitro ADME; conditions: 5 μM Cy5-labeled peptide, 50 nM enzyme, 2 h, Tricine gel, UVP software
Chain of MMP-2 (P08253 110-660): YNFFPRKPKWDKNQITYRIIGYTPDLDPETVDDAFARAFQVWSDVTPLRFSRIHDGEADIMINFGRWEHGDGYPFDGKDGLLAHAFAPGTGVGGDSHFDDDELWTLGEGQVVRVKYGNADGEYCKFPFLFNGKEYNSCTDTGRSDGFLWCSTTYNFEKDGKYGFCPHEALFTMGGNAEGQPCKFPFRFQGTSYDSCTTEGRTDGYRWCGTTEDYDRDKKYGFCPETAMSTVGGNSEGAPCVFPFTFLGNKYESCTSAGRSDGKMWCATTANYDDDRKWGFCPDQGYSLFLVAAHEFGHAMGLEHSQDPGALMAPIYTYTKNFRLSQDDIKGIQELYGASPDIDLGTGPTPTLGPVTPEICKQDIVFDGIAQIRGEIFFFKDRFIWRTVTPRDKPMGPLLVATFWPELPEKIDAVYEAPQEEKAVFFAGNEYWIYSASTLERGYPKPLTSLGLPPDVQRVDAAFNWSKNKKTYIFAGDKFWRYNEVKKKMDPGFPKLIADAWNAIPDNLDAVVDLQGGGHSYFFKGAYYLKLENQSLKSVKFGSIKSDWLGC
How it was run: as §1

factor VIIa = experiment: Cleavage by purified factor VIIa; format: in vitro ADME; conditions: human
How it was run: as §1

cathepsin L = cathepsin L (Homo sapiens, UniProt P07711); experiment: Cleavage by purified cathepsin L; format: in vitro ADME; conditions: 5 μM Cy5-labeled peptide, 50 nM enzyme, 2 h, Tricine gel, UVP software
Chain of cathepsin L (P07711 114-333): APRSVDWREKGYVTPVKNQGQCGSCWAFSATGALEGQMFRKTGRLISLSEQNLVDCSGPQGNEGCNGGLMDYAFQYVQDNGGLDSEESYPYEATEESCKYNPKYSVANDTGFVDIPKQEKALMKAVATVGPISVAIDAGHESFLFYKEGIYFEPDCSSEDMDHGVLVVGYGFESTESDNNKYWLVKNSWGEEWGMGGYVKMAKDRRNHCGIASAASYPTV
How it was run: as §1

[2] = biological target: urokinase plasminogen activator (Homo sapiens, UniProt P00749); experiment: Cleavage by purified urokinase plasminogen activator; format: in vitro ADME
How it was run: as §1

thrombin = thrombin (Homo sapiens, UniProt P00734); experiment: Cleavage by purified thrombin; format: in vitro ADME; conditions: 5 μM Cy5-labeled peptide, 50 nM enzyme, 2 h, Tricine gel, UVP software
How it was run: as §1

leukocyte elastase = leukocyte elastase (Homo sapiens, UniProt P08246); experiment: Cleavage by leukocyte elastase; format: in vitro ADME; conditions: 5 μM Cy5-labeled peptide, leukocyte elastase (ELA-2 from a different source), gel
Chain of leukocyte elastase (P08246 30-267): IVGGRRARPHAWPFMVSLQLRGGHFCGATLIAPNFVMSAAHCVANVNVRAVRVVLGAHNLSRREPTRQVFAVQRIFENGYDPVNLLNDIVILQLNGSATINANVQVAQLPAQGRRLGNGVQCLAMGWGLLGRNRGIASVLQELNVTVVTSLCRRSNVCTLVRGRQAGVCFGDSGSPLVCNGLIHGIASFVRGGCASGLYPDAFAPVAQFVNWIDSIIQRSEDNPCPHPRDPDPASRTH
How it was run: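 Commercial active-form purified enzyme at 50 nm was incubated with 5 μm Cy5-labeled peptide in the manufacturer's recommended buffer. Samples were mixed with Tricine sample buffer, boiled 1 min, and resolved on 10–20% Tricine acrylamide gels. Gels were imaged quantitatively at excitation 628 ± 20 nm and emission >700 nm, and the percentage of cleaved versus uncleaved peptide was quantified.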

MMP-8 [3] = biological target: MMP-8 (Homo sapiens, UniProt P22894); experiment: Cleavage by purified MMP-8; format: in vitro ADME; conditions: purified enzyme; data not shown
Chain of MMP-8 (Homo sapiens, UniProt P22894) (P22894 101-467, species assumed): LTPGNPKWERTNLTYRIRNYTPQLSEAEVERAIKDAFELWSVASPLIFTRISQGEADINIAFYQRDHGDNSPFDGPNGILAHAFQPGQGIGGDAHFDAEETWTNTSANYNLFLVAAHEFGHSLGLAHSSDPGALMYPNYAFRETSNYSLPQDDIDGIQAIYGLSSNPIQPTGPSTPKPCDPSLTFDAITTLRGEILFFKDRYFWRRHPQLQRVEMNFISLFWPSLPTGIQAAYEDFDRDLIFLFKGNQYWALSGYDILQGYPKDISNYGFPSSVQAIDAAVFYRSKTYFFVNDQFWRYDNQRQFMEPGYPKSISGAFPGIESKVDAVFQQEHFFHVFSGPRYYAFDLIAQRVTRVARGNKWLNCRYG

factor XIa = factor XIa (Homo sapiens, UniProt P03951); experiment: Cleavage by purified factor XIa; format: in vitro ADME; conditions: 5 μM Cy5-labeled peptide, 50 nM enzyme, 2 h, Tricine gel, UVP software
Chain of factor XIa (P03951 388-625 limits assumed): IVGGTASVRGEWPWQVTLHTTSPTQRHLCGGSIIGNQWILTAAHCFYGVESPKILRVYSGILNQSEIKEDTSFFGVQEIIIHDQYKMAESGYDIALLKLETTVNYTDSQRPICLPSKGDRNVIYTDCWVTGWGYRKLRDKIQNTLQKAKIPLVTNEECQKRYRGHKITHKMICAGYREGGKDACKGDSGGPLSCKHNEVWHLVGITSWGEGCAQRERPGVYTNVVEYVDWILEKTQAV
Chain of factor XIa (P03951 19-387 partner limits assumed): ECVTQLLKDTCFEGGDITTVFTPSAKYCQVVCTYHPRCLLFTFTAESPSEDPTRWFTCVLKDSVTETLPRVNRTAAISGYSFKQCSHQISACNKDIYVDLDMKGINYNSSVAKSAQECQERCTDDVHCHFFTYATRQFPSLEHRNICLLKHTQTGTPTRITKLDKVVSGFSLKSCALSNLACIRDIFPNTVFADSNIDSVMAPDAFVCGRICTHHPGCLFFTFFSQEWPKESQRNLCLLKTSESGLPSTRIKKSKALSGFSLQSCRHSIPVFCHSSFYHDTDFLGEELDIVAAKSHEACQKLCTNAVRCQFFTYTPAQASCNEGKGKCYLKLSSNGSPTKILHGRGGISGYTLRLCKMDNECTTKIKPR
How it was run: as §1

[4] = Cleavage of ACPP by PyMT tumor cystic fluid; format: in vitro ADME, mouse; conditions: 5 μM Cy5-labeled peptide, 2% cystic fluid from PyMT tumors, 2 h, 37 °C, gel
How it was run: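 Cystic fluid was aspirated with a 28-gauge syringe from surgically exposed fluid-filled mammary tumor nodules of PyMT mice. 5 μM Cy5 peptide in PBS with 1 μM ZnCl2 was digested with cystic fluid (2%) at 37 °C. Aliquots were taken from 20 min to 18 h, with 2 h reported. Protease inhibitors (e.g. Ca-DTPA, TPEN, aprotinin, E-64, leupeptin, pepstatin A) were used at manufacturers' recommended concentrations. Read-out was gel fluorescence.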

cathepsin B = cathepsin B (Homo sapiens, UniProt P07858); experiment: Cleavage by purified cathepsin B; format: in vitro ADME; conditions: 5 μM Cy5-labeled peptide, 50 nM enzyme, 2 h, Tricine gel, UVP software
How it was run: as §1

legumain [5] = biological target: legumain (Homo sapiens, UniProt Q99538); experiment: Cleavage by purified legumain; format: in vitro ADME; conditions: purified enzyme; data not shown
Chain of legumain (Homo sapiens, UniProt Q99538) (Q99538 18-323 limits assumed, species assumed): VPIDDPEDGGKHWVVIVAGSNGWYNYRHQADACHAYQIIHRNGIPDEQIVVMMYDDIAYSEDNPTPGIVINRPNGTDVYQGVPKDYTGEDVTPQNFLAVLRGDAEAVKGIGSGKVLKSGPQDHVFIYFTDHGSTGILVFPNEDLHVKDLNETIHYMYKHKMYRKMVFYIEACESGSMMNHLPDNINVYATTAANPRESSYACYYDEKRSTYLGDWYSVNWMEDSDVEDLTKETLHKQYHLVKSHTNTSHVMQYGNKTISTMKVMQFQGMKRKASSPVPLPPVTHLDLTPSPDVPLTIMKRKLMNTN

factor IXa = factor IXa (Homo sapiens, UniProt P00740); experiment: Cleavage by purified factor IXa; format: in vitro ADME; conditions: 5 μM Cy5-labeled peptide, 50 nM enzyme, 2 h, Tricine gel, UVP software
Chain of factor IXa (P00740 227-461 limits assumed): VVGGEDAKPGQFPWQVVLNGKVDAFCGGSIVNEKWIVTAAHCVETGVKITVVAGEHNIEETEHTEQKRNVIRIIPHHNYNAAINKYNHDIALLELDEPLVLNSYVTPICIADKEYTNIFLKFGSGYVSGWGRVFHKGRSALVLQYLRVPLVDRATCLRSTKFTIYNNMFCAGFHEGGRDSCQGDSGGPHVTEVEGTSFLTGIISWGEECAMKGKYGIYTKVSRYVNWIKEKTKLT
Chain of factor IXa (P00740 47-191 partner limits assumed): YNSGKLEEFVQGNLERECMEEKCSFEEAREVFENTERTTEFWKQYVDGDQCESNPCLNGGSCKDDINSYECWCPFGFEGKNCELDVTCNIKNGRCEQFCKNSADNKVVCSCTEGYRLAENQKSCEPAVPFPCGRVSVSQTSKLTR
How it was run: as §1

MMP-9 = MMP-9 (Homo sapiens, UniProt P14780); experiment: Cleavage by purified MMP-9; format: in vitro ADME; conditions: 5 μM Cy5-labeled peptide, 50 nM enzyme, 2 h, Tricine gel, UVP software
Chain of MMP-9 (P14780 107-707 limits assumed): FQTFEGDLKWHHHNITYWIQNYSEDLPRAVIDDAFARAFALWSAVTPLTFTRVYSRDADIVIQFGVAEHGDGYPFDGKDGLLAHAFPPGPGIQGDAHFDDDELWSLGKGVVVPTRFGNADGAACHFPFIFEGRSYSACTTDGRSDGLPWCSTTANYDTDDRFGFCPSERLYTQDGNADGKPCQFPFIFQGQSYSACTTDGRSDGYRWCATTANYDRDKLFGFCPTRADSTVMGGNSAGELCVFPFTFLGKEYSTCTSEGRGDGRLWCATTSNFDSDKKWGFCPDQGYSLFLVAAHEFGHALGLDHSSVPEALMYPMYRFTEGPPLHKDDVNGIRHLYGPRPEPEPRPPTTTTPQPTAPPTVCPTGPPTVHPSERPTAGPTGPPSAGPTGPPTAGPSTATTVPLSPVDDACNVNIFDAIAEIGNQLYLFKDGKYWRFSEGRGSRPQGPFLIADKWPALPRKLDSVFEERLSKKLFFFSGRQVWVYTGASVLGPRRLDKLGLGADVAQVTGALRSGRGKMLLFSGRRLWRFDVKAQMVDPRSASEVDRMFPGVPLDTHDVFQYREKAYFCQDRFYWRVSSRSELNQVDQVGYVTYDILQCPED
How it was run: as §1

[6] = biological target: tissue plasminogen activator (Homo sapiens, UniProt P00750); experiment: Cleavage by purified tissue plasminogen activator; format: in vitro ADME; conditions: 5 μM Cy5-labeled peptide, 50 nM enzyme, 2 h, Tricine gel, UVP software
How it was run: as §1

MMP12 = MMP12 (Homo sapiens, UniProt P39900); experiment: Cleavage by purified MMP12; format: in vitro ADME; conditions: purified enzyme; at times only visible upon gel overexposure
Chain of MMP12 (P39900 106-268 limits assumed): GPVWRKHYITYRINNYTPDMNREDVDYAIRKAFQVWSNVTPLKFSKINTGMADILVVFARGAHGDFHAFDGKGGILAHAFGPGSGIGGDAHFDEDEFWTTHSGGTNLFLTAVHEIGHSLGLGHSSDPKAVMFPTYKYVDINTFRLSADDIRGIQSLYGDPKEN

MMP-14 = experiment: Cleavage by purified MMP-14; format: in vitro ADME
How it was run: as §1

PyMT mammary tumors = experiment: Fluorescence imaging contrast in PyMT tumor-bearing mice; format: in vivo, mouse; conditions: live mice, 100 μl of 100 μM Cy5-labeled ACPP, imaged 6 h post injection
How it was run: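 PyMT transgenic mice bearing spontaneous mammary tumors were anesthetized with ketamine 80 mg/kg plus midazolam 5 mg/kg (1:1) and weighed. They were injected via the tail vein with Cy5 peptide: free peptide 100 μl of 100 μM (10 nmol) or albumin-reactive peptide 100 μl of 30 μM (3 nmol). Maestro imaging (ex 640 ± 24 nm, em >700 nm) was done at 6 h or 48 h, comparing tumor with adjacent normal tissue.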

[7] = Tumor standardized uptake value; format: in vivo; conditions: PyMT, mouse, iv, 10 nmol
cathepsin H = experiment: Cleavage by purified cathepsin H; format: in vitro ADME; conditions: human
How it was run: as §1

factor Xa = factor Xa (Homo sapiens, UniProt P00742); experiment: Cleavage by purified factor Xa; format: in vitro ADME; conditions: 5 μM Cy5-labeled peptide, 50 nM enzyme, 2 h, Tricine gel, UVP software
Chain of factor Xa (P00742 235-488 limits assumed): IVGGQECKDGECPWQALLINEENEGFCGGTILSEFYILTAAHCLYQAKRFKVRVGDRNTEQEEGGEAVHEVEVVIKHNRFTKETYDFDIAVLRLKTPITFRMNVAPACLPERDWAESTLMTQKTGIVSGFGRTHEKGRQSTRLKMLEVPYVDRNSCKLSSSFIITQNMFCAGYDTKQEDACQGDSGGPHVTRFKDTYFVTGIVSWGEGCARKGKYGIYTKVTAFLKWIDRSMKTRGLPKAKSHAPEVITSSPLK
Chain of factor Xa (P00742 41-179 partner limits assumed): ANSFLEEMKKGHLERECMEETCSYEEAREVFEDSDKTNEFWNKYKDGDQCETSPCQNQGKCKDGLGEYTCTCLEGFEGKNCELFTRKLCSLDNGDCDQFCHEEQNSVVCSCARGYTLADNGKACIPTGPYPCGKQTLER
How it was run: as §1

pancreatic elastase = pancreatic elastase (Sus scrofa, UniProt P00772); experiment: Cleavage by pancreatic elastase; format: in vitro ADME, porcine; conditions: 5 μM Cy5-labeled peptide, pancreatic elastase (ELA-1), gel
Chain of pancreatic elastase (P00772 27-266): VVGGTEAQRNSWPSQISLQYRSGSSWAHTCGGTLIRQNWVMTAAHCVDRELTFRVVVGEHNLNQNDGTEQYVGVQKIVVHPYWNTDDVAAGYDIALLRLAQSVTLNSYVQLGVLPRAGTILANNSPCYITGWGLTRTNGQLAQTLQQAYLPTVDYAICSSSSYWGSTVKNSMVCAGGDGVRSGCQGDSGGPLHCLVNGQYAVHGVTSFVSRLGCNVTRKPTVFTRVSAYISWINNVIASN
How it was run: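 5 μM Cy5-labeled test peptide was exposed to pancreatic elastase (ELA-1), with or without 60 μM α1-antitrypsin. Neutrophil/leukocyte elastase (two sources) and tumor extract (2.0 to 0.25%) were tested in parallel. Cleavage was read from fluorescent Tricine gel electrophoresis.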

MMP-13 [8] = biological target: MMP-13 (Homo sapiens, UniProt P45452); experiment: Cleavage by purified MMP-13; format: in vitro ADME; conditions: purified enzyme; data not shown
Tumor uptake = format: in vivo; conditions: nude, mouse, tumor (MDA-MB-435 M4A4 xenograft), iv, 10 nmol
How it was run: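 After imaging, mice were euthanized with isoflurane. 30 mg of each tissue was homogenized in 100 μl Tris pH 7.6 with 1% SDS, heated to 85 °C for 10 min, microwaved 10 s and spun at 20,500 × g for 15 min, then imaged. Tissue-specific spiked standards calibrated fluorescence. SUV = tissue peptide molality ÷ injected dose (mol/kg body weight). Values are means ± S.D.; two-tailed t tests.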

kallikrein 5 = kallikrein 5 (Homo sapiens, UniProt Q9Y337); experiment: Cleavage by purified kallikrein 5; format: in vitro ADME; conditions: 5 μM Cy5-labeled peptide, 50 nM enzyme, 2 h, Tricine gel, UVP software
Chain of kallikrein 5 (Q9Y337 67-293 limits assumed): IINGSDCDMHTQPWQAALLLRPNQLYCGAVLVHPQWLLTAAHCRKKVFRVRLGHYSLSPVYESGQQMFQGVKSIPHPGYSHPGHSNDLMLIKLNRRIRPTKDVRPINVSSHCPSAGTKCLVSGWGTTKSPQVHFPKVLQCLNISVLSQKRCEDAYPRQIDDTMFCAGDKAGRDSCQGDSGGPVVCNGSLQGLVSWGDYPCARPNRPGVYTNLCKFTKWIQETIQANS
How it was run: as §1

enterokinase = experiment: enterokinase; conditions: up to 2 h
legumain [9] = experiment: legumain
hepsin = experiment: hepsin; conditions: up to 2 h
MMP-8 [10] = experiment: MMP-8
matriptase [11] = experiment: matriptase
[12] = tested on: prostate-specific antigen; experiment: prostate-specific antigen; conditions: up to 2 h
MMP-13 [13] = experiment: MMP-13
plasmin = plasmin (Homo sapiens, UniProt P00747); experiment: Effect of inhibitor on plasmin cleavage of RLQLKL ACPP; format: biochemical; conditions: 5 μM Cy5-labeled RLQLKL ACPP, gel
[14] = Effect of inhibitors on cleavage of RLQLKL ACPP by tumor extract; format: biochemical, mouse; conditions: 5 μM Cy5-labeled RLQLKL ACPP, tumor extract 2.0 to 0.25%; 60 μM α1-antitrypsin; gel
How it was run: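 Fresh tumor tissue was gently homogenized in PBS on ice and spun at 14,000 × g for 1 min; the supernatant served as the extract. The 5 μm Cy5 peptide was digested at 37 °C in PBS containing 1 μm ZnCl2, with or without 60 μm α1-antitrypsin. Aliquots were taken from 20 min to 18 h, with the 2-h point reported. Cleavage was quantified by Tricine gel and fluorescence imaging.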

[15] = Effect of inhibitors on cleavage of RLQLKL ACPP by PyMT tumor cystic fluid; format: biochemical, mouse; conditions: 5 μM Cy5-labeled RLQLKL ACPP, 2% cystic fluid, 2 h; 5 mM Ca-DTPA, 50 μM TPEN, 18 μM SB3CT, 50 nM GM6001, 0.26 μM prinomastat, 150 nM aprotinin, 100 μM leupeptin, 60 μM α1-antitrypsin; gel
How it was run: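 Cystic fluid was aspirated by syringe from surgically exposed fluid-filled mammary tumor nodules of PyMT mice. The 5 μm Cy5 peptide was incubated at 37 °C for 2 h in PBS with 1 μm ZnCl2. Inhibitors were used at manufacturer-recommended concentrations, including 10 μm E-64, 1 μm pepstatin A, protease inhibitor mixture III (1:1000) and mixture III plus DTPA. Cleavage was read by Tricine gel electrophoresis and Cy5 fluorescence imaging.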

Chain of factor XIIa (P00748 373-615 limits assumed): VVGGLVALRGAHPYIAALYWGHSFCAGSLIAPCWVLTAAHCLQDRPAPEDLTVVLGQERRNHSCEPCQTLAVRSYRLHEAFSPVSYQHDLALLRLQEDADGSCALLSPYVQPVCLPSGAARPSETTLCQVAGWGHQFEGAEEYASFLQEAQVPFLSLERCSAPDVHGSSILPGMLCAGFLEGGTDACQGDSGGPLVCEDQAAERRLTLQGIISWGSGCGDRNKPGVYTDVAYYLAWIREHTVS

Molecule: CC[N+]1=C(C=CC=CC=C2N(CCCCCC(=O)NCCN3C(=O)CC(SC[C@@H](NC(=O)[C@@H](CCCNC(=N)N)NC(=O)[C@@H](CCCNC(=N)N)NC(=O)[C@@H](CCCNC(=N)N)NC(=O)[C@@H](CCCNC(=N)N)NC(=O)[C@@H](CCCNC(=N)N)NC(=O)[C@@H](CCCNC(=N)N)NC(=O)[C@@H](CCCNC(=N)N)NC(=O)[C@@H](CCCNC(=N)N)NC(=O)[C@@H](CCCNC(=N)N)NC(=O)[C@H](CC(C)C)NC(=O)[C@H](CCCCN)NC(=O)[C@H](CC(C)C)NC(=O)[C@H](CCC(N)=O)NC(=O)[C@H](CC(C)C)NC(=O)[C@H](CCCNC(=N)N)NC(=O)CCCCCNC(=O)[C@@H](CCC(=O)O)NC(=O)[C@@H](CCC(=O)O)NC(=O)[C@@H](CCC(=O)O)NC(=O)[C@@H](CCC(=O)O)NC(=O)[C@@H](CCC(=O)O)NC(=O)[C@@H](CCC(=O)O)NC(=O)[C@@H](CCC(=O)O)NC(=O)[C@@H](CCC(=O)O)NC(=O)[C@H](N)CCC(=O)O)C(N)=O)C3=O)c3ccc(S(=O)(=O)O)cc3C2(C)C)C(C)(C)c2cc(S(=O)(=O)[O-])ccc21 (stereo partly shown) [RLQLKL ACPP]
percentage of cleavage by factor XIIa (factor XIIa): less than 3%
cleavage by matriptase (in words) (matriptase [1]): no cleavage
percentage of cleavage by MMP-2 (MMP-2): less than 3%
metabolised at 2 h, 5 μM (factor VIIa): < 3%
percentage of cleavage by cathepsin L (cathepsin L): less than 3%
percentage of cleavage by urokinase plasminogen activator ([2]; 5 μM Cy5-labeled peptide, 50 nM enzyme, 2 h, Tricine gel, UVP software): less than 3%
cleavage by urokinase (in words) ([2]; purified enzyme, data not shown): no cleavage
percentage of cleavage by thrombin (thrombin): less than 3%
cleavage by leukocyte elastase (in words) (leukocyte elastase): effectively cleaved
cleavage by MMP-8 (in words) (MMP-8 [3]): no cleavage
percentage of cleavage by factor XIa (factor XIa): less than 3%
cleavage by cystic fluid (in words) [4]: similarly to tumor tissue extracts
percentage of cleavage by cathepsin B (cathepsin B): less than 3%
cleavage by legumain (in words) (legumain [5]): no cleavage
percentage of cleavage by factor IXa (factor IXa): less than 3%
percentage of cleavage by MMP-9 (MMP-9): less than 3%
percentage of cleavage by tissue plasminogen activator [6]: less than 3%
cleavage by MMP12 (in words) (MMP12): minimal cleavage
metabolised at 2 h, 5 μM (MMP-14): < 3%
skin uptake versus PLGLAG ACPP (in words) (PyMT mammary tumors): significantly less
SUV at 6 h [7]: 0.39 ± 0.14 SUV
metabolised at 2 h, 5 μM (cathepsin H): < 3%
percentage of cleavage by factor Xa (factor Xa): less than 3%
cleavage by pancreatic elastase (in words) (pancreatic elastase): effectively cleaved
cleavage by MMP-13 (in words) (MMP-13 [8]): no cleavage
SUV at 6 h (Tumor uptake): 0.7 ± 0.27 SUV
percentage of cleavage by kallikrein 5 (kallikrein 5): less than 3%

not cleaved (enterokinase): less than 3% cleavage
not cleaved (legumain [9]): no cleavage
not cleaved (hepsin): less than 3% cleavage
not cleaved (MMP-8 [10]): no cleavage
not cleaved (matriptase [11]): no cleavage
not cleaved [12]: less than 3% cleavage
not cleaved (MMP-13 [13]): no cleavage
Molecule: NH2-e9-(ahx)-RLQLKL-r9-c-(Cy5)-NH2

inhibition of plasmin cleavage of RLQLKL ACPP (in words) (plasmin): did inhibit
B1: serpin F2/α2-antiplasmin: plasmin-specific inhibitor (protein, UniProt P08697 40-491, looked up)
Alpha-2-antiplasmin: NQEQVSPLTLLKLGNQEPGGQTALKSPPGVCSRDPTPEQTHRLARAMMAFTADLFSLVAQTSTCPNLILSPLSVALALSHLALGAQNHTLQRLQQVLHAGSGPCLPHLLSRLCQDLGPGAFRLAARMYLQKGFPIKEDFLEQSEQLFGAKPVSLTGKQEDDLANINQWVKEATEGKIQEFLSGLPEDTVLLLLNAIHFQGFWRNKFDPSLTQRDSFHLDEQFTVPVEMMQARTYPLRWFLLEQPEIQVAHFPFKNNMSFVVLVPTHFEWNVSQVLANLSWDTLHPPLVWERPTKVRLPKLYLKHQMDLVATLSQLGLQELFQAPDLRGISEQSLVVSGVQHQSTLELSEVGVEAAAATSIAMSRMSLSSFSVNRPFLFFIFEDTTGLPLFVGSVRNPNPSAPRELKEQQDSPGNKDFLQSLKGFPRGDKLFGPDLKLVPPMEEDYPQFGSPK
inhibition of tumor extract cleavage of RLQLKL ACPP (in words) [14]: did not inhibit
inhibition of cystic fluid cleavage of RLQLKL ACPP (in words) [15]: did not inhibit

Reference: paper PMC2903386 (The Journal of Biological Chemistry, 2010)
